# In publication PMC6543826 (Bioorganic chemistry, 2018):
# Several values for one entry are separate records, joined by “and”; a condition that tells them apart may be missing. Equal entries are not always repeated.
# What was measured:
# ERK1 = ERK1 (Homo sapiens, UniProt P27361); experiment: in vitro radioactive kinase assay, Ets-1 phosphorylation by ERK1; format: biochemical; conditions: ERK1 IC50, 100 μM ATP, 10 μM Ets-1
# Procedure, shortened: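 Radiometric assay at 28–30 °C in 25 mM HEPES pH 7.5, 50 mM KCl, 0.1 mM EDTA/EGTA, 2 mM DTT, 11 mM MgCl2, 10 μg mL−1 BSA and 5% DMSO (final). 2 nM activated ERK1 was used with 10 μM His-Ets-1 (1–138). Reactions were started with [γ-32P]ATP (10 or 100 μM). IC50 came from fitting rate versus inhibitor concentration to a hyperbolic decay equation.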
# SK-MEL-2 = experiment: cells; format: cell-based
# SF-295 = experiment: cells; format: cell-based
# ERK2 = ERK2 (Rattus norvegicus, UniProt P63086); experiment: in vitro radioactive kinase assay, Ets-1 phosphorylation by ERK2; format: biochemical
# Procedure, shortened: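 Activated rat ERK2 (2 nM) was tested with His-Ets-1 (1–138) at 28–30 °C in HEPES pH 7.5 buffer with 11 mM MgCl2, BSA and 5% DMSO. Reactions were started with [γ-32P]ATP (10 or 100 μM).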
# RPMI-8226 = experiment: cells; format: cell-based
# OVCAR-8 = experiment: cells; format: cell-based
# A375 cells [1] = experiment: anchorage dependent colony formation assay; format: cell-based, human; conditions: A375, 10–14 days
# Procedure, shortened: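 1000 A375 cells per 60 mm plate adhered for 24 h, then were treated with various test compound doses for 10–14 days. Plates were PBS-washed and fixed in 4% paraformaldehyde (15 min, room temperature). They were stained with 0.2% crystal violet in 20% methanol for 10 min, water-washed and imaged under microscope.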
# OVCAR-5 = experiment: cells; format: cell-based
# A498 = experiment: NCI-60 SRB screen, Renal cancer; format: cell-based, human
# A375 cells [2] = experiment: IncuCyte real time proliferation assay; format: cell-based, human; conditions: imaged every 1 h for 90 h
# Procedure, shortened: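 Real-time growth: 2000 A375 cells per well adhered for 24 h, then were treated with a range of test compound doses. Phase images were taken on IncuCyte ZOOM (10× objective) every 1 h for 90 h in total. Growth confluence was estimated from the images and plotted.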
# EKVX = experiment: NCI-60 SRB screen, Non-small cell lung cancer; format: cell-based, human
# SK-MEL-28 = experiment: cells; format: cell-based
# [3] = test system: cleaved PARP in A375 cells; experiment: PARP cleavage western blot; format: cell-based, human; conditions: 12 h exposure
# Procedure, shortened: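 A375 cells (1,000,000 per well) were seeded 24 h, then exposed to several test compound doses for 12 h before lysis in buffer with protease/phosphatase inhibitors. Protein was measured by Bradford. 60 μg lysate was run on 10% SDS-PAGE and blotted to PVDF. Blots were probed for PARP and cleaved PARP, with vinculin as loading control. Done twice.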
# SF-539 = experiment: cells; format: cell-based
# NCI-H226 = experiment: cells; format: cell-based
# [4] = test system: caspase 3/7 in A375 cells; experiment: IncuCyte Caspase 3/7 apoptosis assay; format: cell-based, human; conditions: doses of 3.7 and 33.3 μM, after 48 and 72 h
# Procedure, shortened: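 2000 A375 cells per well adhered for 24 h, then received test compound doses plus a constant concentration of IncuCyte Caspase-3/7 reagent. Cells were imaged on IncuCyte ZOOM (10× objective) at set time points, and stained cells were counted. Apoptotic cell number was normalized to percentage area confluence at the final time point.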
# [5] = test system: BRAF-mutant A375 melanoma cells; experiment: A375 cell viability, MTS assay; format: cell-based; conditions: Homo sapiens, A-375, 72 h, read-out: A375 Cell Viability IC50
# Procedure, shortened: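 A375 cells were kept in RPMI with 10% heat-inactivated FBS, Glutamax and penicillin/streptomycin at 37 °C in 5% CO2. 2000 cells per well were treated with a range of test compound doses for 72 h. Viability was read by MTS assay. Run in triplicate.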
# SR = experiment: cells; format: cell-based
# MCF7 = experiment: cells; format: cell-based
# [6] = test system: NCI-60 panel of tumor cell lines
# UACC-62 = experiment: cells; format: cell-based
# HOP-92 = experiment: cells; format: cell-based
# U251 = experiment: cells; format: cell-based
# A549/ATCC = experiment: cells; format: cell-based
# Sequence of ERK2 (P63086 whole entry): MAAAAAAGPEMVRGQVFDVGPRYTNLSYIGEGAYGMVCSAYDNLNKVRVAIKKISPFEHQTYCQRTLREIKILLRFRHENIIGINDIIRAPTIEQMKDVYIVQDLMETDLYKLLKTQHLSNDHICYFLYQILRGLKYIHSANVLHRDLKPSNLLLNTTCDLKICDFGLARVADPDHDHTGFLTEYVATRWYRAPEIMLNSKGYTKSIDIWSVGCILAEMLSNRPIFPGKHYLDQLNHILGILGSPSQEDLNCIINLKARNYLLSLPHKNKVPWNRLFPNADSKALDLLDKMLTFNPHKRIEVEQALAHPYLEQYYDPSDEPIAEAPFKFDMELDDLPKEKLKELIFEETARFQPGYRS
# Sequence of ERK1 (P27361 whole entry, species assumed): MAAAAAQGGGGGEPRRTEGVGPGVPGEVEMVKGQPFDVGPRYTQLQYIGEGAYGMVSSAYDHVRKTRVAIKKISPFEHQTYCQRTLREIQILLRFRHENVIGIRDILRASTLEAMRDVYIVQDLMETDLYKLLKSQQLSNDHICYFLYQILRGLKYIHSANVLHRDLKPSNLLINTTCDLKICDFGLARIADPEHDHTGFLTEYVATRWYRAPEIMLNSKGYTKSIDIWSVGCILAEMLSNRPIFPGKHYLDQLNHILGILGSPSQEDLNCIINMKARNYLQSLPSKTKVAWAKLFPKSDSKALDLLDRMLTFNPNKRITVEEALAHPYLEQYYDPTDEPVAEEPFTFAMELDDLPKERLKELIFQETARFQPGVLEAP
smiles,measurement,setting,value
"O=C1c2ccccc2C(=O)c2c1oc1c2c(=O)[nH]c2ccc(Cl)cc21 [3b, 2-Chloronaphtho[2′,3′:4,5]furo[3,2-c]quinoline-6,7,12(5H)-trione]",IC50,ERK1,500 ± 90 nM
same,GI50,"SK-MEL-2; Homo sapiens, SK-MEL-2",1740 nM
same,CC50,"SK-MEL-2; Homo sapiens, SK-MEL-2, read-out: LC50",19.9 µM
same,Growth percent (G%),"SK-MEL-2; SK-MEL-2, 10^−5 M, 48 h",31.83%
same,TGI,"SK-MEL-2; SK-MEL-2, five-dose",5.13 µM
same,GI50,"SF-295; Homo sapiens, SF-295",630 nM
same,CC50,"SF-295; Homo sapiens, SF-295, read-out: LC50",6.61 µM
same,Growth percent (G%),"SF-295; SF-295, 10^−5 M, 48 h",−1.34%
same,TGI,"SF-295; SF-295, five-dose",2.29 µM
same,effect of excess Ets-1 (100 μM) on inhibition of ERK2,"ERK2; 5 μM inhibitor, 100 μM vs 10 μM Ets-1, 100 μM ATP",did not rescue
same,IC50,"ERK2; ERK2 IC50, 10 μM ATP",200 ± 10 nM
same,IC50,"ERK2; ERK2 IC50, 100 μM ATP, 10 μM Ets-1",600 ± 100 nM
same,IC50,"ERK2; ERK2 IC50 at 100 μM ATP /10mM Ets-1, Table 4, 100 μM ATP /10mM Ets-1",600 ± 100 nM
same,GI50,"RPMI-8226; Homo sapiens, RPMI-8226",390 nM
same,CC50,"RPMI-8226; Homo sapiens, RPMI-8226, read-out: LC50",> 100 µM
same,Growth percent (G%),"RPMI-8226; RPMI-8226, 10^−5 M, 48 h",4.83%
same,TGI,"RPMI-8226; RPMI-8226, five-dose",2.63 µM
same,GI50,"OVCAR-8; Homo sapiens, OVCAR-8",390 nM
same,CC50,"OVCAR-8; Homo sapiens, OVCAR-8, read-out: LC50",30.2 µM
same,Growth percent (G%),"OVCAR-8; OVCAR-8, 10^−5 M, 48 h",−27.45%
same,TGI,"OVCAR-8; OVCAR-8, five-dose",2.29 µM
same,concentration at which inhibition of colony forming ability starts,A375 cells [1],10 µM
same,GI50,"OVCAR-5; Homo sapiens, OVCAR-5",3.47 µM
same,CC50,"OVCAR-5; Homo sapiens, OVCAR-5, read-out: LC50",40.7 µM
same,Growth percent (G%),"OVCAR-5; OVCAR-5, 10^−5 M, 48 h",52.70%
same,TGI,"OVCAR-5; OVCAR-5, five-dose",14.79 µM
same,Growth percent (G%),"A498; A498, 10^−5 M, 48 h",80.44%
same,TGI,"A498; A498, five-dose",0.95 µM
same,GI50,"A498; Homo sapiens, A498",210 nM
same,CC50,"A498; Homo sapiens, A498, read-out: LC50",3.55 µM
same,"A375 real time proliferation (growth confluence), in words",A375 cells [2],dose-dependent inhibition
same,Growth percent (G%),"EKVX; 10^−5 M, 48 h",15.17%
same,GI50,EKVX; Homo sapiens,250 nM
same,CC50,"EKVX; Homo sapiens, read-out: LC50",26.3 µM
same,TGI,EKVX; five-dose,2.45 µM
same,GI50,"SK-MEL-28; Homo sapiens, SK-MEL-28",340 nM
same,CC50,"SK-MEL-28; Homo sapiens, SK-MEL-28, read-out: LC50",4.68 µM
same,Growth percent (G%),"SK-MEL-28; SK-MEL-28, 10^−5 M, 48 h",−11.84%
same,TGI,"SK-MEL-28; SK-MEL-28, five-dose",1.23 µM
same,level of cleaved PARP in A375,[3],elevated level
same,GI50,"SF-539; Homo sapiens, SF-539",230 nM
same,CC50,"SF-539; Homo sapiens, SF-539, read-out: LC50",2090 nM
same,Growth percent (G%),"SF-539; SF-539, 10^−5 M, 48 h",−27.99%
same,TGI,"SF-539; SF-539, five-dose",0.56 µM
same,GI50,"NCI-H226; Homo sapiens, NCI-H226",140 nM
same,CC50,"NCI-H226; Homo sapiens, NCI-H226, read-out: LC50",870 nM
same,Growth percent (G%),"NCI-H226; NCI-H226, 10^−5 M, 48 h",−28.80%
same,TGI,"NCI-H226; NCI-H226, five-dose",0.35 µM
same,caspase 3/7 activity in A375,[4],activation of caspase 3/7
same,IC50,[5],3.7 ± 0.6 µM
same,Growth percent (G%),"SR; 10^−5 M, 48 h",33.72%
same,GI50,SR; Homo sapiens,500 nM
same,CC50,"SR; Homo sapiens, read-out: LC50",> 100 µM
same,TGI,SR; five-dose,3.98 µM
same,GI50,"MCF7; Homo sapiens, MCF7",230 nM
same,CC50,"MCF7; Homo sapiens, MCF7, read-out: LC50",18.6 µM
same,Growth percent (G%),"MCF7; MCF7, 10^−5 M, 48 h",0.70%
same,TGI,"MCF7; MCF7, five-dose",1.05 µM
same,Average G%,"[6]; average over tested NCI-60 cell lines, 10^−5 M (10 μM), 48 h",−4.7% and −4.5% and −4.69%
same,"TGI values, range over all cell lines",[6]; five-dose,0.35 to 27.54 µM
same,"TGI, average",[6]; five-dose,1.02 µM
same,GI50,"UACC-62; Homo sapiens, UACC-62",280 nM
same,CC50,"UACC-62; Homo sapiens, UACC-62, read-out: LC50",3.98 µM
same,Growth percent (G%),"UACC-62; UACC-62, 10^−5 M, 48 h",75.08%
same,TGI,"UACC-62; UACC-62, five-dose",1.15 µM
same,Growth percent (G%),"HOP-92; HOP-92, 10^−5 M, 48 h",−37.24%
same,TGI,"HOP-92; HOP-92, five-dose",0.39 µM
same,GI50,"HOP-92; Homo sapiens, HOP-92",150 nM
same,CC50,"HOP-92; Homo sapiens, HOP-92, read-out: LC50",1000 nM
same,GI50,"U251; Homo sapiens, U-251",270 nM
same,CC50,"U251; Homo sapiens, U-251, read-out: LC50",2820 nM
same,Growth percent (G%),"U251; U251, 10^−5 M, 48 h",−77.55%
same,TGI,"U251; U251, five-dose",0.76 µM
same,Growth percent (G%),"A549/ATCC; A549/ATCC, 10^−5 M, 48 h",−0.05%
same,TGI,"A549/ATCC; A549/ATCC, five-dose",2.88 µM
same,GI50,"A549/ATCC; Homo sapiens, A549",1020 nM
same,CC50,"A549/ATCC; Homo sapiens, A549, read-out: LC50",8.32 µM
